This is an account of results in ChEMBL document CHEMBL1268807, “Discovery of small molecule inhibitors of the PH domain leucine-rich repeat protein phosphatase (PHLPP) by chemical and virtual screening” (J Med Chem, 2010).

Calls of active or inactive are those of the source. The rule behind the calls is not given here.

One series concerns the target T1, PH domain leucine-rich repeat-containing protein phosphatase 2 (Homo sapiens, UniProt Q6ZVD8).
T1 sequence (Q6ZVD8 whole entry): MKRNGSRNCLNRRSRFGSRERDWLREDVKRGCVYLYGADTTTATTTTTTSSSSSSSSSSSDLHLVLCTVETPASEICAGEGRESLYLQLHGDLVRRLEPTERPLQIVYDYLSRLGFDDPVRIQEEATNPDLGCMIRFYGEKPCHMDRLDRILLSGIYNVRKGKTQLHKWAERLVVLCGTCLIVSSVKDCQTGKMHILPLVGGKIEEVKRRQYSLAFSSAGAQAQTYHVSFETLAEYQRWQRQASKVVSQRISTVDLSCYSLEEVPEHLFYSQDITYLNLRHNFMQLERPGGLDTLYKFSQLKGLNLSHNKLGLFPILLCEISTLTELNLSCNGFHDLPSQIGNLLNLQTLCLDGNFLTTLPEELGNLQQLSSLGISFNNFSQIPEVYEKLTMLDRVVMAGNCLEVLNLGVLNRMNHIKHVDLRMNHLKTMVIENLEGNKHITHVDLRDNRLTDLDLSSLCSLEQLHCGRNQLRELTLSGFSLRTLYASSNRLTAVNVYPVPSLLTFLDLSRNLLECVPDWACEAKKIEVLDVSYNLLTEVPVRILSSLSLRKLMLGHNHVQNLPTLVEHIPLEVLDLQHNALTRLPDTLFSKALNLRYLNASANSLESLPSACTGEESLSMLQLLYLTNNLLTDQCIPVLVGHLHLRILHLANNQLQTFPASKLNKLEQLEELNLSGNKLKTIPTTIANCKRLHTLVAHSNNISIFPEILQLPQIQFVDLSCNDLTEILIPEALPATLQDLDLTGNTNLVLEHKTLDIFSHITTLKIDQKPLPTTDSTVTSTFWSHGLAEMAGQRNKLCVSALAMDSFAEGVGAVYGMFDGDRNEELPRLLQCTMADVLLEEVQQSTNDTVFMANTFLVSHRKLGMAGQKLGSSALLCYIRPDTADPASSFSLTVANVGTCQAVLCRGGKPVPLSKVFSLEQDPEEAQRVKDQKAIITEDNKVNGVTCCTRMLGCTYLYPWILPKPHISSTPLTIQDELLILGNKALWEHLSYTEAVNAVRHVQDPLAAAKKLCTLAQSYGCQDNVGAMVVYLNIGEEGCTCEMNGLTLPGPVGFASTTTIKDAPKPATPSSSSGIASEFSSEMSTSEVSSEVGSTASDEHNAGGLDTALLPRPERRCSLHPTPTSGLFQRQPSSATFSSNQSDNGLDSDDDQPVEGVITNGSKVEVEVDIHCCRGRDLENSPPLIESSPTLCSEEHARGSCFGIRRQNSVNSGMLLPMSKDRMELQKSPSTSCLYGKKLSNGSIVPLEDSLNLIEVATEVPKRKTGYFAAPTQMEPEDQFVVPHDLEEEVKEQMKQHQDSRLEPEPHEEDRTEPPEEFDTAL
Nature of the series: Inhibition of PHLPP2 phosphatase domain expressed in Escherichia coli.
Conditions: not given
The method in brief: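 A405 was followed over time, slope taken, no-enzyme background subtracted. Inhibitor at seven concentrations versus DMSO (100%); fit to eq 1, IC50 = −C0 ln(1/2).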
In general, IC50 refers to the concentration at which inhibition is half-maximal. High values mean weaker potency in that assay, low ones greater potency in that assay. In turn, `Cc1cc(/N=N/c2ccc(/N=N/c3ccc(O)c(C(=O)O)c3)cc2)c(N)cc1N` had an IC50 of 3.75 µM. For the molecule `O=C(O)C1CCCCC1c1c2ccc(=O)c(O)c-2oc2c(O)c(O)ccc12` (stereo unspecified), the IC50 was found to be 10 µM.

Test system in another series: not listed separately
Nature of the series: Inhibition of PHLPP in human […] cells assessed as increase of phosphorylation of GSK3 alpha/beta on Ser21/9 at 100 to 250 uM after 24 hrs by immunoblotting. The class given is cell-based.
Conditions: not given
The method in brief: (§1)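 HT29 colon cells kept in DMEM with 5% FBS were given compounds (100 or 250 μM, DMSO vehicle) for 24 h, then lysed on ice. […] Densitometry normalized to actin and expressed relative to control lanes; three experiments, mean ± SEM.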
For `Cc1cc(/N=N/c2ccc(/N=N/c3ccc(O)c(C(=O)O)c3)cc2)c(N)cc1N`, the inhibition entry was “Active”. The same measure, in the same setting: as for `COc1cc(NCCC2CCCCN2)c2ncccc2c1` (stereo unspecified), the entry is “Active”.

With `COc1ccc2nc3cc(Cl)ccc3c(Nc3ccc(C(=O)O)cc3)c2c1`, the inhibition entry was “Active”.

Test system in a further series: not listed separately
Nature of the series: Inhibition of PHLPP in human […] cells assessed as increase of phosphorylation of FoxO1/3alpha on Thr 24/32 at 100 to 250 uM after 24 hrs by immunoblotting. The class given is cell-based.
Conditions: not given
The method in brief:
as §1
`Cc1cc(/N=N/c2ccc(/N=N/c3ccc(O)c(C(=O)O)c3)cc2)c(N)cc1N`: the inhibition result was “Active”. As for `COc1cc(NCCC2CCCCN2)c2ncccc2c1` (stereo unspecified), the inhibition entry is “Active”. With `COc1ccc2nc3cc(Cl)ccc3c(Nc3ccc(C(=O)O)cc3)c2c1`, the inhibition result is “Active”.

The next series deals with HT-29 (Homo sapiens). As to the kind of experiment: Inhibition of PHLPP in human HT29 cells assessed as increase of phosphorylation of Akt on Ser 473 at 100 to 250 uM after 24 hrs by immunoblotting relative to control.
Conditions: not given
For the molecule `O=C(O)c1c(O)c(/N=N/c2ccc(S(=O)(=O)Nc3nccs3)cc2)cc2ccccc12`, the inhibition entry was “Active”. Take `O=C(O)c1c(O)c(/N=N/c2ccc(S(=O)(=O)Nc3ccccn3)cc2)cc2ccccc12`: the inhibition result was “Active”. Same read-out and setting: under `NS(=O)(=O)c1ccc(/N=N/c2ccc(O)c(C(=O)O)c2)cc1` stands “Active”; under `O=C(O)c1cc(/N=N/c2ccc(S(=O)(=O)Nc3nccs3)cc2)ccc1O`, “Active”.

In the case of `Cc1cc(/N=N/c2ccc(/N=N/c3ccc(O)c(C(=O)O)c3)cc2)c(N)cc1N`, the inhibition entry was “Active”. Take `COc1cc(NCCC2CCCCN2)c2ncccc2c1` (stereo unspecified): the inhibition result is “Active”.

On to `Cc1cc(/N=N/c2ccc(/N=N/c3ccc(S(=O)(=O)O)cc3)cc2)cc(C(=O)O)c1O`, for which the inhibition entry was “Active”. For the molecule `COc1ccc2nc3cc(Cl)ccc3c(Nc3ccc(C(=O)O)cc3)c2c1`, the inhibition entry is “Active”. On the same count and under the same terms, under `CS(=O)(=O)c1cc2ccc(Nc3ccccc3)cc2c(O)c1/N=N/c1ccc(-c2ccc(/N=N/c3ccc(O)c(C(=O)O)c3)cc2)cc1` stands “Active”; under `COc1cc(/N=N/c2ccc(S(=O)(=O)O)cc2)ccc1/N=N/c1ccc(O)c(C(=O)O)c1`, “Active”; under `CN(C)CCOC(=O)c1ccc(N)cc1`, “Active”. Still for that read-out and setting: under `Cc1ccc(/N=N/c2c(N)c(C)cc(/N=N/c3ccc(/N=N/c4ccc(O)c(C(=O)O)c4)cc3)c2N)c(S(=O)(=O)O)c1` stands “Active”; under `O=C1c2ccccc2-c2cc([N+](=O)[O-])c([N+](=O)[O-])cc21`, “Active”. On the same count and under the same terms, as for `COc1ccc2nc3cc(Cl)ccc3c(Nc3ccc(C(=O)O)c(O)c3)c2c1`, the entry is “Active”; as for `O=S(=O)(O)c1ccc(-c2nnc(-c3ccccn3)nc2-c2ccc(S(=O)(=O)O)o2)o1`, “Active”; as for `CN(C)c1ccc(C(c2ccc(N(C)C)cc2)c2ccc([N+](=O)[O-])cc2)cc1`, “Active”.

With `NS(=O)(=O)c1ccc(/N=N/c2ncccc2O)cc1`, the inhibition result was “Active”. In the case of `Nc1c(/N=N/c2ccc(-c3ccc(/N=N/c4cc(S(=O)(=O)O)c5ccccc5c4N)cc3)cc2)cc(S(=O)(=O)O)c2ccccc12`, the inhibition entry was “Active”. `COc1cc(-c2ccc(/N=N/c3c(S(=O)(=O)O)cc4cc(N)ccc4c3O)c(OC)c2)ccc1/N=N/c1cc(S(=O)(=O)O)c2ccccc2c1O`: the inhibition entry was “Active”. Same read-out and setting: under `CC(=O)Nc1ccc(Nc2cc(S(=O)(=O)O)c(N)c3c2C(=O)c2ccccc2C3=O)cc1` stands “Active”.

In the case of `Nc1nc(SCc2ccccc2)c2ncn(Cc3ccccc3)c2n1`, the inhibition result is “Active”.

With `Nc1cc(N)c(/N=N/c2ccc(S(=O)(=O)O)cc2)cc1/N=N/c1ccc(-c2ccc(/N=N/c3ccc(O)c(C(=O)O)c3)cc2)cc1`, the inhibition result was “Active”.

With `O=C(O)C1CCCCC1c1c2ccc(=O)c(O)c-2oc2c(O)c(O)ccc12` (stereo unspecified), the inhibition entry is “Active”. On the same count and under the same terms, under `Nc1cc(S(=O)(=O)O)cc2cc(S(=O)(=O)O)c(/N=N/c3ccc(S(=O)(=O)c4ccc(/N=N/c5c(O)ccc6cccc(S(=O)(=O)O)c56)cc4)cc3)c(O)c12` stands “Active”. The same measure, in the same setting: under `Cc1cc(-c2ccc(/N=N/c3c(S(=O)(=O)O)cc4cc(S(=O)(=O)O)cc(N)c4c3O)c(C)c2)ccc1/N=N/c1cc(S(=O)(=O)O)c2ccccc2c1O` stands “Active”; under `CS(=O)(=O)c1cc2cc(Nc3ccccc3)ccc2c(O)c1/N=N/c1ccc(-c2ccc(/N=N/c3ccc(O)c(C(=O)O)c3)cc2)cc1`, “Active”. Turning to `S=C(Nc1ccc2cn[nH]c2c1)Nc1ccc2cn[nH]c2c1`, the inhibition result is “Active”. In the case of `CS(=O)(=O)c1ccc2c(/N=N/c3ccc(-c4ccc(/N=N/c5ccc(N)c6cc(S(=O)(=O)O)ccc56)cc4)cc3)ccc(N)c2c1`, the inhibition result is “Active”.

For the next series, the system named is HT20. Nature of the series: Inhibition of PHLPP in human […] cells assessed as increase of phosphorylation of FoxO1/3alpha on Thr 24/32 at 100 uM after 24 hrs by immunoblotting.
Conditions: not given
The format is cell-based. A digest of the protocol: as §1
Background: In western blotting, separated proteins are transferred to a membrane and probed.
Regarding `COc1ccc(NCc2c(O)ccc3ccccc23)cc1`, the inhibition result was “Active”.

The next series deals with HT20. Nature of the series: Inhibition of PHLPP in human […] cells assessed as increase of phosphorylation of GSK3 alpha/beta on Ser21/9 at 100 uM after 24 hrs by immunoblotting. The class given is cell-based.
Conditions: not given
A digest of the protocol:
as §1
For `COc1ccc(NCc2c(O)ccc3ccccc23)cc1`, the inhibition entry is “Active”.

Another series deals with HT20. As to the kind of experiment: Inhibition of PHLPP in human […] cells assessed as increase of phosphorylation of Akt on Ser 473 at 100 to 250 uM after 24 hrs by immunoblotting relative to control. The class given is cell-based.
Conditions: not given
A digest of the protocol:
as §1
`C[C@]12CC[C@H]3[C@@H](CCC4=CC(=O)CC[C@@]43C)[C@@H]1CC[C@@H]2C(=O)COS(=O)(=O)c1ccc(Br)cc1`: the inhibition result was “Active”.

The test system of the next series is HT-29. As to the kind of experiment: Cytotoxicity against human HT-29 cells at 100 uM after 24 hrs. The format is cell-based. To be noted: ht-29, 24 h.
On to `COc1cc(NCCC2CCCCN2)c2ncccc2c1` (stereo unspecified), for which the Activity entry is reported as “Toxic”.

The test system of the next series is HT20. Nature of the series: Inhibition of PHLPP in human […] cells assessed as increase of phosphorylation of Akt on Ser 473 at 100 uM after 24 hrs by immunoblotting. The class given is cell-based.
Conditions: not given
A digest of the protocol:
as §1
As to `COc1ccc(NCc2c(O)ccc3ccccc23)cc1`, the inhibition entry was “inactive”.
